MrgX1 antagonist: blocks BAM8-22 activation of human MrgX1 receptor; 310,000 tested, 1.3% active; Q96LB2; B-score at 10 µM; MRGX1-HEK293 calcium flux, Fluo-4, BAM8-22 antagonism; hits give low values;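 active = calcium-response B-score plate-corrected more than 3 library SD below zero, starting fluorescence within 5 deviations, no agonist response on first addition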;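 note: peak minus trough fluorescence over baseline after final BAM8-22 challenge near maximal dose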
Target sequence (Q96LB2 whole entry, looked up): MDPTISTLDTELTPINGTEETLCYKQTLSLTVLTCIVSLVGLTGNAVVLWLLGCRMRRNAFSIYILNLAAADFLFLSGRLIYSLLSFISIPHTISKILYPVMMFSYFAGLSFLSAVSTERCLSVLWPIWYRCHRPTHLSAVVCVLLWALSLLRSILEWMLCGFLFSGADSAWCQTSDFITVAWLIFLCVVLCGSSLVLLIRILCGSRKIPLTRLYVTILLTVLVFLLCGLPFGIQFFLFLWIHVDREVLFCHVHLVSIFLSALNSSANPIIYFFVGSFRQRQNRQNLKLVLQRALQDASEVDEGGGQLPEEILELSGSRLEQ
RGS4 block: human RGS4 inhibition; B-score at 10 µM; HEK293 M3R/RGS4 inducible, Fluo-4 calcium flux; hits give high values; triggered by carbachol at its EC20; AID 463165; P49798; 310,000 tested, 0.45% active;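 active = B-score, a plate-corrected calcium signal, over three deviations above library mean, with baseline fluorescence within five deviations of library mean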;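 note: RGS4 expression induced by doxycycline in cells with stable M3 receptor; B-score is computed from the integrated fluorescence ratio over baseline after carbachol; higher B-score means a larger calcium signal and so more RGS4 inhibition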
Target sequence (P49798 whole entry, looked up): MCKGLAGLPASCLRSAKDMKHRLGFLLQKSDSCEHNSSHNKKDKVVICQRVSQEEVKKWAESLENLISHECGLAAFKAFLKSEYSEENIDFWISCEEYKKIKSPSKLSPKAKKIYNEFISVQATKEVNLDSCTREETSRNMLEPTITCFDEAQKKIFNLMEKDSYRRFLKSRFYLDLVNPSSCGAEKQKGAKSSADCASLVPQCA
RGS4 pot: potentiators or activators of RGS4 | 310,000 tested, 0.92% active | HEK293 M3R/inducible RGS4, carbachol calcium flux Fluo4; hits give low values | B-score at 10 µM;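 active = B-score of the integrated calcium signal more than 4 SD below the library mean, with starting fluorescence not abnormally high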;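 note: negative B-score means reduced calcium response which marks RGS4 activation or potentiation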
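System – HEK293 FlpIn-TREx cells, stable M3R, doxycycline-inducible RGS4 · Reagent – ECmax carbachol challenge · Times – compound preincubation 20 min at room temperature before agonist · Technique – Fluo4 fluorescence kinetic imaging of calcium · Measure – B score of integrated Fluo4 ratio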
MrgX1 allo act: human MrgX1 positive allosteric modulation, primary screen; Q96LB2; MrgX1-HEK293, Fluo-4 calcium flux, FDSS; hits give high values; B-score at 10 µM; 310,000 tested, 0.63% active; AID 588675;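 active = plate-corrected calcium response at least 3 library SD above typical, normal starting fluorescence, not activating the receptor alone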;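 note: compound read alongside a low EC10 to EC30 dose of BAM8-22 agonist; peak minus trough fluorescence over baseline measured at the second addition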
MrgX1 ag: agonists of human MrgX1 receptor; MrgX1-HEK293 cells, Fluo-4 calcium fluorescence, agonist mode; hits give high values; B-score at 10 µM; 310,000 tested, 0.44% active; AID 588627;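 active = calcium response B-score plate-corrected fluorescence ratio at least 3 library SD, with starting fluorescence B-score inside 5 SD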
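Assay system: MrgX1-expressing HEK293 cells / Amount: fifteen thousand cells per well / Doses: test compound in the initial addition of three / Timing: cells plated overnight, dye loaded 0.5 h 37 °C, 0.5 h room temperature / Technique: kinetic calcium dye fluorescence, Fluo-4 NW / Control set: positive and negative controls per plate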
Each line names hits and unclear results; the compound was inactive in the other large screens; ! = a repeat was not active. Rows were chosen to be rich in hits. Some 3.5% of all compounds tested hit in one or more screens of this group.

COc1ccccc1CCNC(=O)C(=O)c1cn(CC(=O)N2CCOCC2)c2ccccc12	none
CCN(CC)S(=O)(=O)c1cccc(NC(=O)CC2CCCC2)c1	none
CCCCc1ccc(/C=C2\C(=O)c3ccccc3C(O)=C2C(=O)OCC)cc1	MrgX1 antagonist -10
COc1ccccc1N1CCN(C(=O)c2sc3nc(C)nc(N4CCN(c5ccccn5)CC4)c3c2C)CC1	RGS4 pot -8.2
COc1cc(/C=C2\SC(=N)N(c3ccc(F)cc3)C2=O)ccc1O	MrgX1 antagonist -4.9
Cn1ncc(N=Cc2ccc([N+](=O)[O-])cc2)c1C(=O)Nc1ccccc1	none
O=C(COc1ccc(S(=O)(=O)N2CCCC2)cc1)NCc1ccccn1	none
Cc1cc(Br)ccc1OCCCCN1CCCCC1	RGS4 pot -7
CCC(C)n1c(=S)[nH]c2c(sc3ccc([N+](=O)[O-])cc32)c1=O (stereo unspecified)	MrgX1 allo act 9.21
COc1cccc(CNC(=O)CCS(=O)(=O)Cc2ccc(C)cc2)c1	none
Cc1ccc(OCCCCN2CCC(C)CC2)cc1	RGS4 pot -7.2
CC1Cc2ccccc2N1C(=O)CCn1cccn1 (stereo unspecified)	none
CC1CCCC(C)N1c1ccc(S(=O)(=O)N2CCOCC2)cc1Cl (stereo unspecified)	none
Cc1ccc(S(=O)(=O)NCC2CCC(C(=O)N3CCN(C)CC3)CC2)cc1 (stereo unspecified)	none
COc1ccc(NC(=O)/C(C#N)=C\c2ccc(N3CCOCC3)o2)cc1	RGS4 pot -8.6
CCOC(=O)c1c(-c2ccccc2)nnn1-c1nc(OCC)nc(N2CCCCC2)n1	RGS4 pot -8.7
CS(=O)(=O)N(CC(=O)Nc1ccc(F)c(F)c1)c1cccc([N+](=O)[O-])c1	MrgX1 allo act 8.5
Cc1ccc2c(c1)C1(C)C(C(C)(C)N2C=O)C1(Cl)Cl (stereo unspecified)	MrgX1 allo act 13
CC1=C/C(=N\OS(=O)(=O)c2ccccc2)C(C(C)C)=CC1=O	MrgX1 antagonist -4.6 (no result: RGS4 block, RGS4 pot)
Cc1ccc(S(=O)(=O)N2CCC(=O)N(C(COCc3cccc(C(F)(F)F)c3)Cc3ccccc3)CC2)cc1 (stereo unspecified)	MrgX1 antagonist -4.5
C=CCOc1ccc(C2OC34CCCCC3C(C#N)(C#N)C2(C#N)C(=N)O4)cc1 (stereo unspecified)	MrgX1 ag 27
O=C(Nc1nc(-c2ccc3c(c2)OCO3)cs1)C1COc2ccccc2O1 (stereo unspecified)	RGS4 pot -7.5
O=C(CC1Sc2ccccc2NC1=O)NCc1ccc(Cl)cc1 (stereo unspecified)	none
CCN=c1scc(-c2ccc3c(c2)NC(=O)CO3)n1N=C1CCCC1	none
O=C(N=Nc1ccc(NOC(=O)c2ccccc2Br)cc1)c1ccccc1O	MrgX1 allo act 12
COc1ccccc1/C=C/C(=O)N1CCOCC1	RGS4 pot -7.8
CCOc1cc(N)c(Cl)cc1C(=O)NCC1CN(Cc2ccc(F)cc2)CCO1 (stereo unspecified)	MrgX1 antagonist -8.62
N/C(=N\OC(=O)COc1ccc(Br)cc1)c1ccncc1	MrgX1 antagonist -6
CS(=O)(=O)c1nc(-c2cccs2)cc(C(F)(F)F)n1	MrgX1 ag 36
CCC1CCCCN1CCCNC(=O)CNC(=O)c1nn(-c2ccc(OC)c(Cl)c2)c(=O)c2ccccc12 (stereo unspecified)	none
CSc1ccccc1NC(=O)CN1CCCCC1C (stereo unspecified)	none
COc1cccc(CN(C)C(=O)c2cc(-c3ccc(F)cc3)nc3ccccc23)c1	MrgX1 antagonist -15, RGS4 pot -8.1
CCOc1ccccc1OCCC(=O)NNC(=O)Cn1nc(C)cc1C	none
CC(Cc1cccnc1)NC(=O)c1cc(COc2ccc(F)cc2Cl)on1 (stereo unspecified)	none
COc1ccc(/C=N/NC(=O)CN(Cc2ccccc2)S(=O)(=O)c2ccc3c(c2)OCCO3)cc1	MrgX1 antagonist -6.2
Clc1cccc(Cl)c1/C=C/c1ccn[nH]1	none
O=C1CC(c2ccccc2)CC(O)=C1C=NCc1ccncc1 (stereo unspecified)	MrgX1 antagonist -6.4
Cc1ccc(-c2csc(NC(=O)c3ccc(C)o3)n2)cc1	none
FC(F)(F)c1cccc(CNC2c3ccccc3-c3ccccc32)c1	none
CC[C@]1(c2ccccc2)C(=O)N(C(=O)OC)N1C(=O)OC	none
Cc1nnc(N/N=C/c2ccc(-c3ccc(Br)cc3)o2)n1N	none
Cc1ccccc1C(=O)N1CC(=O)Nc2ccc(F)cc2C1c1ccccc1 (stereo unspecified)	none
CN(C)/C=C1\SC(=S)N(c2ccc(Br)cc2)C1=O	MrgX1 antagonist -4.9
CCCn1c(O)c(N=Nc2ccc3ccccc3n2)c2ccccc21	MrgX1 antagonist -4.8
CCC(O)CNc1nc(SC)nc2sc3c(c12)CCN(C)C3 (stereo unspecified)	RGS4 pot -7.15
Cc1ccc(-n2c(CSc3nc(C)cc(C)n3)nnc2SCC(=O)NCc2ccco2)cc1	MrgX1 antagonist -6.63
CC1CN(C(=O)COc2coc(CN3CCc4ccccc4C3)cc2=O)CC(C)O1 (stereo unspecified)	none
COC(=O)c1c(C)[nH]c(C(=O)OCC(=O)N(CC(C)C)c2c(N)n(Cc3ccccc3)c(=O)[nH]c2=O)c1C	none
Cc1ccccc1OCC(=O)Nc1ccccc1N1CCCCC1	none
N#C/C(=C\c1ccc(N2CCCCC2)o1)C(=O)Nc1cccc(Br)c1	MrgX1 ag 53
O=C(CSc1nnc(NC2CCCCC2)s1)Nc1ccc2c(c1)C(=O)c1ccccc1C2=O	none
CC[N+](C)(CC)CCC(c1ccccc1)C1CCCCC1 (stereo unspecified)	RGS4 pot -8.7
COc1ccc(Cl)cc1NC(=O)COC(=O)CCCN1C(=O)c2ccccc2C1=O	none
CCCCN1C(=O)C(NC(C)=O)c2cc(Br)ccc21 (stereo unspecified)	none
CN(C)c1ccc(-c2n(C)c3ccccc3[n+]2C)cc1	MrgX1 antagonist -8.8
CC(NC(=O)N1CCN(c2ccccc2F)CC1)c1ccc(F)c(F)c1 (stereo unspecified)	none
C[C@@H](C(=O)CC(=O)OC(C)(C)C)[C@@H](O)c1c(F)cccc1Cl	none
N#Cc1c(-n2cccc2/C=N/O)sc2c1CCCC2	MrgX1 ag 32.4
Cc1ccc(C2C(C#N)=C(N)SC(N)=C2C#N)c(C)c1	MrgX1 ag 52
COc1ccc(N(C)C(=O)c2cc3c(s2)-c2c(C)cccc2OC3)c(OC)c1	none
Nc1c(C(=O)Nc2ccc(F)cc2)sc2nc(-c3ccco3)ccc12	MrgX1 antagonist -4.9
